Activity calls are given as the source filed them. The calls are words filed in the database; no cut-off is given here.
Key:
[1] = biological target: Protein arginine N-methyltransferase 1 (Homo sapiens) (UniProt Q99873); assay: Inhibition of human recombinant GST-PRMT1 expressed Escherichia coli BL21 using Npl3p substrate as substrate and [3H]-SAM at 50 uM after 90 mins by scintillation counting
Outline: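 Human recombinant PRMT1 was incubated with Npl3p substrate and [³H]SAM (0.42 μM) in PBS pH 7.4 with compound at 50 μM for 90 min at 30 °C. Percent inhibition was determined.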

[2] = biological target: T1, Histone-arginine methyltransferase CARM1 (Homo sapiens) (UniProt Q86X55); assay: Activation of recombinant CARM1 using PABP1 as substrate and [3H]-SAM at 50 uM after 90 mins by scintillation counting
T1 sequence (whole entry): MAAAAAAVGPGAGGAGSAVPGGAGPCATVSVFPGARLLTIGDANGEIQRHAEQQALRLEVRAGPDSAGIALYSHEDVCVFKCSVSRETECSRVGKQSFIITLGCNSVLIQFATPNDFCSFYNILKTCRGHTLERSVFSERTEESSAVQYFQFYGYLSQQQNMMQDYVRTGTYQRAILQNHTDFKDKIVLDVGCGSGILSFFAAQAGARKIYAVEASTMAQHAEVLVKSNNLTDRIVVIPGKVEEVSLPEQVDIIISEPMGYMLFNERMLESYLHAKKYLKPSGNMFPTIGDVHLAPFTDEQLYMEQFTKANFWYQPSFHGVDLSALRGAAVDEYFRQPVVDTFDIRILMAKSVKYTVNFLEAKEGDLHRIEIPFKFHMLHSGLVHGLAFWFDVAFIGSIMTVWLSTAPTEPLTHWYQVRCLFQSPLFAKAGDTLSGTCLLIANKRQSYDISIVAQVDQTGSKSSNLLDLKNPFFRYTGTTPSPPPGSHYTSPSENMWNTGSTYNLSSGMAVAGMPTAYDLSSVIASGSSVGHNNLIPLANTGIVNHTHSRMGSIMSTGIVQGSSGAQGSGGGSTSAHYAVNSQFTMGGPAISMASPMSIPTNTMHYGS
Outline: (§1)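 Recombinant CARM1 (0.2 μg) was incubated with PABP1 substrate and [³H]SAM (0.42 μM) in PBS pH 7.4 for 90 min at 30 °C. Compound was tested at 50 μM, or at 3–100 μM for concentration series. Bands were Ponceau-stained, excised and counted by liquid scintillation. Activity is given as % of DMSO control; no-SAM reactions served as negative control; at least two experiments.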

[3] = biological target: T1, Histone-arginine methyltransferase CARM1 (Homo sapiens); assay: Activation of recombinant CARM1 using histone H3 as substrate and [3H]-SAM at 50 uM after 90 mins by scintillation counting
Outline: (§2)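 Recombinant CARM1 (0.2 μg) was incubated with histone H3 (1.1 μM) and [³H]SAM (0.42 μM) in PBS pH 7.4 with compound (50 μM) for 90 min at 30 °C. Methylation was measured by scintillation counting. Activity is expressed as % relative to DMSO, as the mean of at least two separate experiments.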

[4] = biological target: T1, Histone-arginine methyltransferase CARM1 (Homo sapiens); assay: Activation of recombinant CARM1 expressed in HEK293 cells co-expressing 3XFLAG-tagged PABP1 assessed as arginine methylation of PABP1 at 50 uM after 24 hrs; type: cell-based
Outline: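 Flp-In T-Rex HEK293 cells stably carrying Tet-inducible 3XFLAG-PABP1 were kept in DMEM/10% FBS with blasticidin and hygromycin. They were plated at 1 × 10⁵ cells/mL and the medium was changed after 12 h. Cells then got compound with or without tetracycline (1 μg/mL) for 24 h. RIPA lysates were immunoblotted with anti-methyl-PABP1 and anti-FLAG. Band densities were compared to DMSO control.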

[5] = biological target: T1, Histone-arginine methyltransferase CARM1 (Homo sapiens); assay: Inhibition of recombinant CARM1 using histone H3 as substrate at 50 uM and [3H]-SAM after 90 mins by scintillation counting
Outline: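 Recombinant CARM1 (0.2 μg) incubated with histone H3 substrate (0.5 μg; H3 1.1 μM) and [3H]SAM (0.42 μM) in PBS pH 7.4 with 50 μM compound, 90 min, 30 °C. Bands Ponceau-stained, excised, scintillation counted; activity expressed as percent of DMSO control. Means of at least two separate experiments, SD in percentage points.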

[6] = biological target: Protein arginine N-methyltransferase 6 (Homo sapiens) (UniProt Q96LA8); assay: Inhibition of recombinant PRMT6 using histone H3 as substrate at 50 uM and [3H]-SAM after 90 mins by scintillation counting
Protein arginine N-methyltransferase 6 (Homo sapiens), sequence (Q96LA8 whole entry, looked up): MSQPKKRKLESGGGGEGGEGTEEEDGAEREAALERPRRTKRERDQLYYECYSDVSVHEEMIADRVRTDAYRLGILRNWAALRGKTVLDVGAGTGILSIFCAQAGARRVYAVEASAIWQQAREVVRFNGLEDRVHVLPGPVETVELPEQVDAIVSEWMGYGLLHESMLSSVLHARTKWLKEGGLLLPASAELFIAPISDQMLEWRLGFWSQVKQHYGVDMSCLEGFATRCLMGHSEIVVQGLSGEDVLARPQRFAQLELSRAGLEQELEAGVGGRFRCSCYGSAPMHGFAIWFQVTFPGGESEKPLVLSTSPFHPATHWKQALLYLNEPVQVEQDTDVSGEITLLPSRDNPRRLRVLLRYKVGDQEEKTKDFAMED

[7] = biological target: Protein arginine N-methyltransferase 3 (Homo sapiens) (UniProt O60678); assay: Inhibition of recombinant PRMT3 using glycine- and arginine-rich motif as substrate at 50 uM and [3H]-SAM after 90 mins by scintillation counting
Protein arginine N-methyltransferase 3 (Homo sapiens), sequence (O60678 2-531 limits assumed): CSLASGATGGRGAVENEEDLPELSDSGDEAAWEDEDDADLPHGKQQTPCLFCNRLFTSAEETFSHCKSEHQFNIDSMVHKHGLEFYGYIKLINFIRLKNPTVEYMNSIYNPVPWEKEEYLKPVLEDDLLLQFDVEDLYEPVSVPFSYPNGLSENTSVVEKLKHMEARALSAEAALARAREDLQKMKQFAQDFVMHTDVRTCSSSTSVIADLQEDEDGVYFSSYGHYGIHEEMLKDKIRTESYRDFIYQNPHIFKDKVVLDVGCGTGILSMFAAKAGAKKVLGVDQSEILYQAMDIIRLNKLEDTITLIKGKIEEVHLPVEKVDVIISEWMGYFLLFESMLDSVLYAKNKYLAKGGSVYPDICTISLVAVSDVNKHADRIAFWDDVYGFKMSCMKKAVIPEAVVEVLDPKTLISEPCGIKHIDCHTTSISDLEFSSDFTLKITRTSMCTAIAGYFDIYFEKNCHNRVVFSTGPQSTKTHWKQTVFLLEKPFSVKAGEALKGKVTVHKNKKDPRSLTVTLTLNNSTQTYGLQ
Outline: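 Recombinant PRMT3 was incubated with GAR-motif substrate and [³H]SAM (0.42 μM) in PBS pH 7.4 with compound at 50 μM for 90 min at 30 °C.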

[8] = biological target: T2, Histone-lysine N-methyltransferase SETD7 (Homo sapiens) (UniProt Q8WTS6); assay: Inhibition of recombinant SET7 using histone H3 as substrate at 50 uM and [3H]-SAM after 90 mins by scintillation counting
T2 sequence (whole entry): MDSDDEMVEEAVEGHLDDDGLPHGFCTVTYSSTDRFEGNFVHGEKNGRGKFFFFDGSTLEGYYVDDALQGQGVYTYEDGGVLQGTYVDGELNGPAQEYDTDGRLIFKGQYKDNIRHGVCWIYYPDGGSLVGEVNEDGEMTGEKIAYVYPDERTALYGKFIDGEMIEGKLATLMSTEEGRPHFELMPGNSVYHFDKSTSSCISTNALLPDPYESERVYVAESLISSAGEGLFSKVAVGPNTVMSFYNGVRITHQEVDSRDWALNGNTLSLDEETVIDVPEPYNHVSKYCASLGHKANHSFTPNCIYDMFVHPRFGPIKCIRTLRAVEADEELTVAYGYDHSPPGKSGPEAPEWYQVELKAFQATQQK

[9] = biological target: T1, Histone-arginine methyltransferase CARM1 (Homo sapiens); assay: Activation of recombinant CARM1 using histone H3 as substrate and [3H]-SAM after 90 mins by scintillation counting; outline: as §2
[10] = biological target: T1, Histone-arginine methyltransferase CARM1 (Homo sapiens); assay: Activation of recombinant CARM1 using PABP1 as substrate and [3H]-SAM after 90 mins by scintillation counting; outline: as §1

Protein arginine N-methyltransferase 1 (Homo sapiens), sequence (Q99873 whole entry, looked up): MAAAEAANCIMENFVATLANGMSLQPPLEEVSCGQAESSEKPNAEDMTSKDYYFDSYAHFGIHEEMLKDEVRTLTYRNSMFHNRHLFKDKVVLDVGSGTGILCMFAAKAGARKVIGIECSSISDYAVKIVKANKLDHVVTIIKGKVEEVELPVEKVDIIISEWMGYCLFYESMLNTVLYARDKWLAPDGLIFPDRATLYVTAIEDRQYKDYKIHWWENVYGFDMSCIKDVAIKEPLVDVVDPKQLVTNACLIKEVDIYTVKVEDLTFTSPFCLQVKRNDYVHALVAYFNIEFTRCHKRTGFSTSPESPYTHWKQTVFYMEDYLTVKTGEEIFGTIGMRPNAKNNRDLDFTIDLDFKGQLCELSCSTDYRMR

SMILES	inhibition [1]	Activity [2]	Activity [3]	further results
COC(=O)c1c[nH]c2ccc(NC(=O)CNC(=O)Nc3ccc(N(C)C)cc3)cc12	inactive	7.6%	125%	–
N#Cc1ccc(NC(=O)NCC(=O)Nc2ccc3[nH]c(C(=O)O)cc3c2)cc1	inactive	81.2%	143%	–
O=C(CNC(=O)Nc1ccccc1)Nc1ccc2[nH]c(C(=O)O)cc2c1	inactive	172%	167%	–
CCOC(=O)c1cc2cc(NC(=O)CNC(=O)Nc3ccc(C#N)cc3)ccc2[nH]1	inactive	358%	115%	Activity [4]: Active
CCOC(=O)c1cc2cc(NC(=O)CNC(=O)Nc3ccc(OC)cc3)ccc2[nH]1	inactive	74.7%	183%	–
CCOC(=O)c1cc2cc(NC(=O)CNC(=O)Nc3ccc(C)cc3)ccc2[nH]1	inactive	382%	127%	Activity [4]: Active
O=C(CNC(=O)Nc1ccc([N+](=O)[O-])cc1)Nc1ccc2[nH]c(C(=O)O)cc2c1	inactive	85.3%	142%	–
COC(=O)c1c[nH]c2ccc(NC(=O)CNC(=O)Nc3ccccc3)cc12	inactive	26.5%	74.7%	–
O=C(Nc1ccc2c(O)cc(S(=O)(=O)O)cc2c1)Nc1ccc2c(O)cc(S(=O)(=O)O)cc2c1	–	–	74%	inhibition [5]: 74.8%; inhibition [6]: 40.7%; inhibition [7]: 101%; inhibition [8]: 34.3%
COC(=O)c1c[nH]c2ccc(NC(=O)CNC(=O)Nc3ccc(C#N)cc3)cc12	inactive	38.8%	135%	–
Cc1ccc(NC(=O)NCC(=O)Nc2ccc3[nH]c(C(=O)O)cc3c2)cc1	inactive	149%	111%	–
COC(=O)c1c[nH]c2ccc(NC(=O)CNC(=O)Nc3ccc([N+](=O)[O-])cc3)cc12	inactive	115%	134%	–
O=C(Nc1ccc2cc(C(=O)O)cc(O)c2c1)Nc1ccc2cc(C(=O)O)cc(O)c2c1	–	–	83.1%	–
CCOC(=O)c1cc2cc(NC(=O)CNC(=O)Nc3ccccc3)ccc2[nH]1	inactive	10.5%	134%	–
CCOC(=O)c1cc2cc(NC(=O)CNC(=O)Nc3ccc(N(C)C)cc3)ccc2[nH]1	inactive	70.6%	102%	–
CN(C)c1ccc(NC(=O)NCC(=O)Nc2ccc3[nH]c(C(=O)O)cc3c2)cc1	inactive	135%	48.3%	–
CCOC(=O)c1cc2cc(NC(=O)CNC(=O)Nc3ccc([N+](=O)[O-])cc3)ccc2[nH]1	inactive	299%	176%	Activity [9]: Dose-dependent effect; Activity [10]: Dose-dependent effect; inhibition [6]: 19.3%; inhibition [7]: 54.7%; inhibition [8]: 10.2%

Second part, led by results:

inhibition [1]	Activity [2]	Activity [3]	SMILES	further results
inactive	–	–	COc1ccc(NC(=O)NCC(=O)Nc2ccc3[nH]cc(C(=O)O)c3c2)cc1	–
inactive	–	–	Cc1ccc(NC(=O)NCC(=O)Nc2ccc3[nH]cc(C(=O)O)c3c2)cc1	–
inactive	4.7%	39.7%	COC(=O)c1c[nH]c2ccc(NC(=O)CNC(=O)Nc3ccc(C)cc3)cc12	–
inactive	96.3%	211%	COc1ccc(NC(=O)NCC(=O)Nc2ccc3[nH]c(C(=O)O)cc3c2)cc1	–
inactive	–	–	N#Cc1ccc(NC(=O)NCC(=O)Nc2ccc3[nH]cc(C(=O)O)c3c2)cc1	–
inactive	–	–	O=C(CNC(=O)Nc1ccccc1)Nc1ccc2[nH]cc(C(=O)O)c2c1	–
inactive	28.2%	62.7%	COC(=O)c1c[nH]c2ccc(NC(=O)CNC(=O)Nc3ccc(OC)cc3)cc12	–
inactive	–	–	CN(C)c1ccc(NC(=O)NCC(=O)Nc2ccc3[nH]cc(C(=O)O)c3c2)cc1	–
inactive	–	–	O=C(CNC(=O)Nc1ccc([N+](=O)[O-])cc1)Nc1ccc2[nH]cc(C(=O)O)c2c1	–
